# CR mimetic SO – caloric restriction mimetics inhibiting age-related superoxide in yeast; AID 2690; superoxide response (% of plate mean), % at 10 µM; S. cerevisiae aged cells, superoxide DHE fluorescence; active compounds read low; 330,000 compounds, 0.18% hits;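 active = superoxide response under a set limit, about three screen SD below normal, cut at about 65% in these data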;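 note: yeast aged for seven days with compound at 30 °C before DHE staining; 100% = average MFI of all compound-treated wells on the plate with controls excluded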
# TRPC4 inh – inhibitors of mouse TRPC4 channel; B-score at 10 µM; AID 2247; HEK293 TRPC4beta/mu-opioid, DAMGO-evoked Fluo4 calcium flux; active compounds read low; 300,000 compounds, 0.39% hits;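 active = B-score over 3 SD under the library average, no early fluorescence shift, positive overall ratio signal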
#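 Material: HEK293 cells with stable TRPC4beta plus mu-opioid receptor expression / Probe or stimulus: DAMGO in two steps, submaximal then maximal / Compound: single concentration per test compound / Technique: kinetic Fluo4 fluorescence imaging of calcium influx / Read-out: per-well B score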
# TRPC4 potent – TRPC4 (mouse) allosteric potentiation | Q9QUQ5 | HEK293 TRPC4beta/mu-opioid, DAMGO EC20, Fluo-4 Ca2+ flux; active compounds read high | B-score at 10 µM | 310,000 compounds, 0.42% hits | AID 2227;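 active = B-score of calcium response area above 5 SD of library B-scores, with initial fluorescence ratio within 5 SD of library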;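 note: B-score of integrated fluorescence ratio over time as area under calcium response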
# TRPC6 activator – activates the mouse TRPC6 cation channel | B-score at 10 µM | 310,000 compounds, 0.13% hits | HEK293-TRPC6 membrane potential dye fluorescence; active compounds read high | Q61143;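 active = B-score of the integrated fluorescence ratio above library mean plus 3 SD, and starting fluorescence ratio within library mean plus 5 SD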;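 note: higher score means more depolarization so channel activation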
# TRPC4 act – TRPC4 (mouse) channel activation; Q9QUQ5; HEK293 TRPC4beta/mu-opioid, Fluo4 calcium fluorescence; active compounds read high; B-score at 10 µM; 310,000 compounds, 0.49% hits;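 active = B-score above 5 SD of library B-scores, and initial fluorescence ratio not above library mean plus 5 SD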;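 note: positive B-score marks a calcium rise read as TRPC4 activation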
#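 Assay system: HEK293 stable line with TRPC4beta plus mu-opioid receptor. Times: dye 45 min RT, read 110 s. Measured by: kinetic Fluo4 calcium fluorescence. Measure: B score of integrated ratio. Controls: assay buffer as low control, maximal DAMGO as high control.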
# TRPC6 inh – inhibitors of mouse TRPC6 channel; HEK293-TRPC6, membrane potential dye, ACh-evoked depolarization; active compounds read low; B-score at 10 µM; 310,000 compounds, 1.1% hits; AID 2553;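 active = B-score under library mean minus 3 SD, initial fluorescence not abnormally high, positive integrated signal ratio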;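 note: B-score derived from integrated fluorescence ratio over the kinetic read; more negative B-score means stronger inhibition of depolarization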
# TRPC4 spec 2 – second selectivity test of TRPC6 inhibitors: effect on mouse TRPC4 | inhibition, % at 10 µM | shares compounds with TRPC6 inh | 920 compounds, 42% hits | HEK293 TRPC4/MOR, membrane potential dye fluorescence; channel activated by saturating DAMGO dose;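 active = compounds whose fluorescence signal differed from control wells by over 3 SD, either direction, in both duplicate plates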
# TRPC4 spec – tests whether TRPC6 inhibitors also affect mouse TRPC4; shares compounds with TRPC6 inh; HEK293 TRPC4/mu-opioid, membrane potential fluorescence; activity change, negative = inhibition, % at 10 µM; 920 compounds, 61% hits; AID 2777;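 active = rise or fall in signal beyond 3 SD of buffer-only wells in both replicate plates, either sign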;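 note: integrated kinetic ratio of fluorescence range over baseline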
# HEK293 MPD ctr 2-1 – second counter-screen for TRPC6 inhibitors: parental HEK293 cells | shares compounds with TRPC6 inh | parental HEK293 membrane potential dye fluorescence; maximal acetylcholine challenge after compound addition | signal change vs control, % at 10 µM | 920 compounds, 31% hits | AID 2779;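 active = membrane potential signal moving either way by over 3 SD of the maximum-effect control, in both duplicate plates, meaning non-specific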
# HEK293 MPD ctr-1 – counter-screen for TRPC6 inhibitors: effect in parental HEK293 cells; shares compounds with TRPC6 inh; parental HEK293 membrane potential dye fluorescence; membrane potential signal change, % at 10 µM; 920 compounds, 60% hits;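 active = membrane potential signal shifting up or down by more than 3 SD of buffer-only wells, on both duplicate plates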
# HEK293 MPD ctr-2 – counter-screen for TRPC6 modulators: effect in parental HEK293 cells; shares compounds with TRPC6 inh; membrane potential dye fluorescence; membrane potential signal change, % at 10 µM; 2,400 compounds, 51% hits; AID 488924;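 active = membrane potential signal moves up or down beyond 5 SD from buffer-only wells, on both duplicate plates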
# HEK293 MPD ctr 2-2 – second check of TRPC6 modulator effects in parental HEK293 cells; shares compounds with TRPC6 inh; membrane potential dye fluorescence; after compound, maximal acetylcholine stimulation; inhibition, % at 10 µM; 2,400 compounds, 14% hits; AID 488926;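 active = membrane potential signal drops by more than 5 SD from the mean control signal, in both duplicate plates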;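 note: plate controls were acetylcholine ECmax control wells for no effect and buffer only wells for full effect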
# TRPC4/MOR mod – selectivity of TRPC6 modulators against mouse TRPC4; 2,400 compounds, 69% hits; shares compounds with TRPC6 inh; percent change from control (negative = decrease, positive = increase), % at 10 µM; HEK293 TRPC4/mu-opioid, membrane potential fluorescence;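 active = membrane potential signal moved up or down beyond 5 SD of buffer control wells, in both duplicate plates, actives on both sides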;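 note: plate controls were assay buffer wells for no effect and DAMGO maximal-effect wells for full effect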
# TRPC4 ctr inh 2 – second check of whether TRPC6 modulators also affect mouse TRPC4 | shares compounds with TRPC6 inh | HEK293 TRPC4/mu-opioid, membrane potential dye fluorescence; stimulated with maximal-effect DAMGO | inhibition, % at 10 µM | 2,400 compounds, 55% hits | AID 488928;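 active = drop in membrane potential signal beyond 5 SD of the control wells in both duplicate plates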;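 note: TRPC4 counter screen for TRPC6 hits run under conditions tuned for TRPC6 not TRPC4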
# TRPC6 inh conf – confirmation of mouse TRPC6 inhibitors. shares compounds with TRPC6 inh. HEK293-TRPC6, membrane potential dye, ACh-evoked depolarization. inhibition, % at 10 µM. 3,300 compounds, 43% hits. AID 488960;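 active = fluorescence ratio falls more than 5 SD below the full-stimulation control mean, in both duplicate runs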;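 note: integrated fluorescence ratio of peak minus minimum over baseline after agonist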
# TRPC6 act conf – confirmation of mouse TRPC6 activators; AID 488961; 2,800 compounds, 11% hits; HEK293-TRPC6 membrane potential dye fluorescence, FDSS; shares compounds with TRPC6 inh; activation, % at 10 µM;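 active = ratio signal rise beyond 5 SD above unstimulated control wells' mean, seen in both duplicate runs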;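 note: plate controls were buffer EC0 wells for no effect and acetylcholine ECmax response for full effect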
# Starred values were filed as active, the others as inactive; i = inactive; . = no result shown; + = active, no number. In the library only some 2.3% were active in any assay of this set; here they are far more common.
SMILES,CR mimetic SO,TRPC4 inh,TRPC4 potent,TRPC6 activator,TRPC4 act,TRPC6 inh,HEK293 MPD ctr-2,HEK293 MPD ctr 2-2,TRPC4/MOR mod,TRPC4 ctr inh 2,TRPC6 inh conf,TRPC6 act conf,others
C=CCOc1c(CNC2CCCC2)cc(Cl)cc1OC,98.2,-6*,i,i,i,-5.42*,431.0%*,151.0%*,99.0%*,90.5%*,95.0%*,.,
COc1ccc(C(=O)OCC2CC(c3ccccc3)=NO2)cc1OC (stereo not given),98.4,i,i,i,i,-5.07*,i,i,i,i,i,i,
O=C(CN1C(=O)C2C3CCC(C3)C2C1=O)OCC(=O)c1ccccc1 (stereo not given),102.6,i,i,i,i,i,.,.,.,.,.,.,
COc1ccccc1CNC(=O)COC(=O)c1cc([N+](=O)[O-])ccc1N1CCOCC1,103.5,i,i,i,i,-5.07*,i,i,14.0%*,i,i,.,
Cc1nc2ccc(C(=O)O)cc2c2c1CC(CN)O2 (stereo not given),99.5,i,i,i,i,i,.,.,.,.,.,.,
COc1ccc(C(C)=O)cc1CSc1nnc2c(Cl)cc(Cl)cn12,77.9,i,i,i,i,-6.95*,-342.0%*,65.0%*,-68.5%*,71.5%*,64.5%*,i,
O=C(Nc1ccccn1)c1cccs1,132.5,i,i,i,i,i,.,.,.,.,.,.,
O=C(OC1CCN(c2ncc(C(F)(F)F)cc2Cl)CC1)c1ccccc1,90.0,i,i,i,i,i,.,.,.,.,.,.,
CCOc1ccc(-c2c[n+]3c(n2-c2ccccc2)CCCCC3)cc1,107.7,i,i,i,i,-5*,i,i,i,i,i,i,
O=C(CSc1nnc(-c2cccnc2)o1)Nc1ccc(Cl)cc1,80.8,i,i,i,i,i,.,.,.,.,.,.,
CCOC(=O)c1ccc2nc(C)c3c(c2c1)OC(C)C3 (stereo not given),100.3,i,i,i,i,-5.22*,-112.0%*,i,-13.0%*,i,i,i,
CCOC(=O)c1cn(C2CC2)c2c(F)c(NCCCN(C)C)c(F)cc2c1=O,98.3,i,i,i,i,-7.37*,.,.,.,.,67.1%*,i,TRPC4 spec 2=i;TRPC4 spec=-23.0%*;HEK293 MPD ctr 2-1=0.0%*;HEK293 MPD ctr-1=-436.5%*
COC(=O)COc1ccc(S(=O)(=O)N2CCCCC2)cc1[N+](=O)[O-],99.4,i,i,i,i,-5.31*,i,i,i,44.0%*,i,i,
Cc1ccc(OCCCCn2ccnc2)c(Cl)c1,103.3,i,i,i,i,i,.,.,.,.,.,.,
N=C(SC1CC(=O)N(c2ccc(F)cc2)C1=O)N1N=C(c2ccccc2)CC1c1ccccc1 (stereo not given),104.4,i,i,i,i,-7.65*,.,.,.,.,i,i,TRPC4 spec 2=i;TRPC4 spec=i;HEK293 MPD ctr 2-1=i;HEK293 MPD ctr-1=i
COc1cnc(-c2ccccn2)nc1N(C)C,102.8,i,i,i,i,-5.21*,-76.5%*,i,-15.5%*,i,i,i,
COc1ccccc1C1(CCNS(=O)(=O)c2ccc(C)cc2)CCOC(C(C)C)C1 (stereo not given),120.8,i,i,i,i,i,.,.,.,.,.,.,
CCCn1c2ccccc2c2nnc(SCCN3CCOCC3)nc21,97.8,i,i,i,i,i,.,.,.,.,.,.,
COC(=O)c1ccc(NC(=O)c2snnc2-c2ccccc2)cc1,109.7,i,i,i,i,-7.33*,.,.,.,.,92.8%*,.,TRPC4 spec 2=i;TRPC4 spec=i;HEK293 MPD ctr 2-1=i;HEK293 MPD ctr-1=i
CC(=O)c1cccc(NC(=O)c2ccc(C(=O)Nc3cccc(C(C)=O)c3)nc2)c1,103.8,i,i,i,i,i,.,.,.,.,.,.,
COc1cccc(C2N(c3ccc(Cl)c(Cl)c3)C(=O)C3CCCN32)c1OC (stereo not given),83.0,i,i,i,i,i,.,.,.,.,.,.,
CC(C)Oc1ccc2c(c1)OC(c1ccccc1)(C(F)(F)F)NC2=O (stereo not given),96.3,i,i,i,i,i,.,.,.,.,.,.,
Cc1cc(S(=O)(=O)Nc2cccc(C(=O)O)c2)c(C)c(S(=O)(=O)c2ccc(Cl)cc2)c1,91.0,i,i,i,i,i,.,.,.,.,.,.,
Cc1onc(-c2c(Cl)cccc2Cl)c1NC(=O)N1CCSCC1,119.3,i,i,12*,i,i,i,i,i,i,i,i,
COCCn1c(SCc2nnc(-c3ccccc3)o2)nc2sc3c(c2c1=O)CCC3,.,i,i,i,i,i,.,.,.,.,.,.,
Cc1ccc2nc(C)cc(NCCO)c2c1,95.6,i,i,i,i,-8.41*,-281.5%*,81.0%*,-48.0%*,53.5%*,57.5%*,i,
COc1ccc(-c2cc(C(F)F)n3ncc(C(=O)N4CCN5CCCC5C4)c3n2)cc1 (stereo not given),107.9,i,i,i,i,i,.,.,.,.,.,.,
Cc1cccc(N2CC(O)(c3cccs3)[N+]3=C2CCCC3)c1 (stereo not given),104.0,i,i,i,i,i,.,.,.,.,.,.,
CCOC(=O)[C@@H]1[C@H]2COc3ccccc3[C@@H]2N2C(=O)N(c3ccc(C(F)(F)F)cc3)C(=O)[C@@]12C,93.3,.,.,.,.,.,.,.,.,.,.,.,

# Screening data: PubChem, several laboratories
